The results in this text go back to ChEMBL document CHEMBL1154231, “Bioactive Nortriterpenoids from Schisandra grandiflora” (J Nat Prod, 2009).

Series [1] deals with Human immunodeficiency virus 1. The experiment in a line: Antiviral activity against HIV1 infected in human C8166 cells assessed as inhibition of virus-induced cytopathic effect. The class given is functional, organism-based. The note with it: Human immunodeficiency virus 1, C8166. The essentials:
(§1)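 HIV-1-induced cytopathic effect inhibition in permanent human T-cell line C8166, giving EC50. Cytotoxicity to uninfected C8166 cells run in parallel by MTT, giving CC50. Selectivity index taken as CC50/EC50. AZT served as positive control.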
Background: Damage to the host cells serves as the signal in cytopathic effect assays.

A short description of series [2]: Selectivity index, ratio of CC50 for human C8166 cells to EC50 for HIV1. Format: toxicity, cell-based. To be noted: read-out: Ratio CC50/EC50. The method, boiled down: as §1
In another series the test system is K562. The experiment in a line: Cytotoxicity against human K562 cells after 48 hrs by sulforhodamine B assay. The class given is functional, cell-based. To be noted: K562, 48 h. Background: In SRB staining, fixed cells bind dye roughly in proportion to their protein.
A further series has as its system HepG2. The experiment in a line: Cytotoxicity against human HepG2 cells after 48 hrs by sulforhodamine B assay. To be noted: HepG2, 48 h. Format: functional, cell-based.
A short description of series [3]: Cytotoxicity against human C8166 cells by MTT assay. Format: cell-based. The essentials: as §1

Values after ≈ are worked out from the molar mass of the structure shown. Some results are limits rather than exact numbers.

As to `C[C@@H]1C(=O)[C@@]2(C)CC[C@]34C[C@]56OC(=O)C[C@H]5O[C@@](C)(CO)[C@@H]6CC[C@@]3(O)C(=O)[C@@]3(O[C@@]5(C[C@H](C)C(=O)O5)[C@@H]1[C@H]32)O4` [SCHIGRANDILACTONE A], the EC50 (as a rule, the concentration at which the effect is half-maximal) in series [1] was 80.2 µg/mL (≈ 143 µM). In addition, the selectivity ratio in series [2] was determined as 1.1. For the same compound, the IC50 – broadly, the point on the concentration scale where inhibition reaches its midpoint – with K562 was determined as 0.13 µg/mL (≈ 0.232 µM); in the series with HepG2, 0.19 µg/mL (≈ 0.339 µM).

Consider `C[C@@H]1C(=O)[C@@]2(C)CC[C@]34C[C@]56OC(=O)C[C@H]5O[C@@](C)(CO)[C@@H]6C[C@@H]5O[C@@]53C(=O)[C@@]3(O[C@@]5(C[C@H](C)C(=O)O5)[C@@H]1[C@H]32)O4` [SCHIGRANDILACTONE B], for which the EC50 in series [1] is 20.8 µg/mL (≈ 37.2 µM). Also, the selectivity ratio in series [2] amounted to 4. Moreover, the IC50 worked out at 3.19 µg/mL (≈ 5.71 µM) in the series on K562 and 0.2 µg/mL (≈ 0.358 µM) in the series with HepG2.

As to `C[C@@H]1C(=O)[C@@]2(C)CC[C@]34C[C@]56OC(=O)C[C@H]5O[C@@](C)(CO)[C@@H]6[C@@H](O)C[C@H]3C(=O)[C@]3(O4)O[C@@]4(C[C@H](C)C(=O)O4)[C@@H]1[C@H]32` [SCHIGRANDILACTONE C], the EC50 in series [1] came out at 5.1 µg/mL (≈ 9.1 µM). The selectivity ratio in series [2] is 12.7.

Consider `Cc1cn([C@H]2C[C@H](N=[N+]=[N-])[C@@H](CO)O2)c(=O)[nH]c1=O` [ZIDOVUDINE], for which the cytotoxic concentration (CC50) (usually the concentration giving 50% cytotoxicity) in series [3] was greater than 200 µg/mL.
